Compound activity from PubChem.
Sampled rows, rich in hits. Any-hit rate of the full collection: about 2.9%.
Kir21 block – blocks the mouse Kir2.1 inward-rectifier potassium channel; 310,000 tested, 0.85% active; B-score at 10 µM; P35561; HEK293-Kir2.1, FluxOR thallium flux fluorescence; stronger effect = lower value; AID 1672;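 active = fluorescence ratio B-score at or below minus 3 SD of library scores, with starting-brightness B-score within 2 SD, cut at about -4.2 in these data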;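 also: channel flux triggered by added potassium and thallium sulfate stimulus; B-score of peak minus minimum fluorescence over baseline after thallium stimulus; more negative B-score means stronger Kir2.1 block with less thallium influx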
Target sequence (P35561 whole entry, looked up): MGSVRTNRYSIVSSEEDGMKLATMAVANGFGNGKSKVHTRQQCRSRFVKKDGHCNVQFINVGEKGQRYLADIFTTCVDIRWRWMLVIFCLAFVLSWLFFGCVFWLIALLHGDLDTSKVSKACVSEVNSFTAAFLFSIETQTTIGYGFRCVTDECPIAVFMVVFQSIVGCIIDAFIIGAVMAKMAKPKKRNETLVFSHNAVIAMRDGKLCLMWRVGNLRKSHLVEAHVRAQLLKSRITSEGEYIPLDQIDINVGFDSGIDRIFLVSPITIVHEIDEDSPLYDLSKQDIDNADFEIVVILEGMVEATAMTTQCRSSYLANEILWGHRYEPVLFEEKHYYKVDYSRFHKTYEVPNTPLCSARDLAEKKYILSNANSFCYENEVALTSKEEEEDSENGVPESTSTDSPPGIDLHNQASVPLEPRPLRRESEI
TRPC4 potent – allosterically enhances the mouse TRPC4 cation channel | B-score at 10 µM | Q9QUQ5 | 310,000 tested, 0.42% active | HEK293 TRPC4beta/mu-opioid, DAMGO EC20, Fluo-4 Ca2+ flux; stronger effect = higher value | AID 2227;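 active = B-score of calcium response area above 5 SD of library B-scores, with initial fluorescence ratio within 5 SD of library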;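 also: B-score of integrated fluorescence ratio over time as area under calcium response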
TRPC4 inh – TRPC4 (mouse) channel inhibition | Q9QUQ5 | HEK293 TRPC4beta/mu-opioid, DAMGO-evoked Fluo4 calcium flux; stronger effect = lower value | B-score at 10 µM | 300,000 tested, 0.39% active;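 active = B-score over 3 SD under the library average, no early fluorescence shift, positive overall ratio signal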
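Material: HEK293 cells with stable TRPC4beta plus mu-opioid receptor expression / Probe or stimulus: DAMGO in two steps, submaximal then maximal / Compound: single concentration per test compound / Technique: kinetic Fluo4 fluorescence imaging of calcium influx / Read-out: per-well B score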
TRPC6 activator – activates the mouse TRPC6 cation channel; Q61143; HEK293-TRPC6 membrane potential dye fluorescence; stronger effect = higher value; B-score at 10 µM; 310,000 tested, 0.13% active; AID 2550;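 active = B-score of the integrated fluorescence ratio above library mean plus 3 SD, and starting fluorescence ratio within library mean plus 5 SD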;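 also: higher score means more depolarization so channel activation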
TRPC6 inhibitor – inhibitors of mouse TRPC6 channel; 310,000 tested, 1.1% active; B-score at 10 µM; HEK293-TRPC6, membrane potential dye, ACh-evoked depolarization; stronger effect = lower value; Q61143; AID 2553;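 active = B-score under library mean minus 3 SD, initial fluorescence not abnormally high, positive integrated signal ratio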;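 also: B-score derived from integrated fluorescence ratio over the kinetic read; more negative B-score means stronger inhibition of depolarization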
TRPC4 agonist – activators of mouse TRPC4 channel | Q9QUQ5 | HEK293 TRPC4beta/mu-opioid, Fluo4 calcium fluorescence; stronger effect = higher value | B-score at 10 µM | 310,000 tested, 0.49% active;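 active = B-score above 5 SD of library B-scores, and initial fluorescence ratio not above library mean plus 5 SD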;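 also: positive B-score marks a calcium rise read as TRPC4 activation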
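System: HEK293 cells stably co-expressing mouse TRPC4beta and mu-opioid receptor; Schedule: Fluo4 dye loading 45 min at room temperature, 110 s recording; Detection: Fluo4 fluorescence, kinetic; Evaluation: B-scored integrated calcium fluorescence ratio; Controls: buffer (low) and maximal DAMGO (high).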
TRPC4 sel inh 2 – mouse TRPC4 off-target activity of TRPC6 inhibitors, second screen; shares compounds with TRPC6 inhibitor; 920 tested, 42% active; HEK293 TRPC4/MOR, membrane potential dye fluorescence; channel activated by saturating DAMGO dose; AID 2776; inhibition, % at 10 µM;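 active = compounds whose fluorescence signal differed from control wells by over 3 SD, either direction, in both duplicate plates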
TRPC4 spec – mouse TRPC4 off-target activity of TRPC6 inhibitors | activity change, negative = inhibition, % at 10 µM | HEK293 TRPC4/mu-opioid, membrane potential fluorescence | AID 2777 | 920 tested, 61% active | shares compounds with TRPC6 inhibitor;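 active = rise or fall in signal beyond 3 SD of buffer-only wells in both replicate plates, either sign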;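 also: integrated kinetic ratio of fluorescence range over baseline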
HEK293 MPD ctr 2-1 – parental HEK293 nonspecific activity of TRPC6 inhibitors, second screen | signal change vs control, % at 10 µM | 920 tested, 31% active | AID 2779 | shares compounds with TRPC6 inhibitor | parental HEK293 membrane potential dye fluorescence; maximal acetylcholine challenge after compound addition;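 active = membrane potential signal moving either way by over 3 SD of the maximum-effect control, in both duplicate plates, meaning non-specific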
HEK293 MPD ctr-1 – counter-screen for TRPC6 inhibitors: effect in parental HEK293 cells; parental HEK293 membrane potential dye fluorescence; shares compounds with TRPC6 inhibitor; 920 tested, 60% active; membrane potential signal change, % at 10 µM;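 active = membrane potential signal shifting up or down by more than 3 SD of buffer-only wells, on both duplicate plates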
HEK293 MPD ctr-2 – counter-screen for TRPC6 modulators: effect in parental HEK293 cells. shares compounds with TRPC6 inhibitor. AID 488924. membrane potential dye fluorescence. 2,400 tested, 51% active. membrane potential signal change, % at 10 µM;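 active = membrane potential signal moves up or down beyond 5 SD from buffer-only wells, on both duplicate plates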
HEK293 MPD ctr 2-2 – second counter-screen for TRPC6 modulators: effect in parental HEK293 cells | shares compounds with TRPC6 inhibitor | membrane potential dye fluorescence; after compound, maximal acetylcholine stimulation | inhibition, % at 10 µM | 2,400 tested, 14% active | AID 488926;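 active = membrane potential signal drops by more than 5 SD from the mean control signal, in both duplicate plates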;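 also: plate controls were acetylcholine ECmax control wells for no effect and buffer only wells for full effect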
TRPC4 ctr mod – mouse TRPC4 off-target activity of TRPC6 modulators; shares compounds with TRPC6 inhibitor; HEK293 TRPC4/mu-opioid, membrane potential fluorescence; percent change from control (negative = decrease, positive = increase), % at 10 µM; 2,400 tested, 69% active; AID 488927;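 active = membrane potential signal moved up or down beyond 5 SD of buffer control wells, in both duplicate plates, actives on both sides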;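 also: plate controls were assay buffer wells for no effect and DAMGO maximal-effect wells for full effect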
TRPC4/MOR inh 2 – mouse TRPC4 off-target activity of TRPC6 modulators, second screen; shares compounds with TRPC6 inhibitor; HEK293 TRPC4/mu-opioid, membrane potential dye fluorescence; stimulated with maximal-effect DAMGO; inhibition, % at 10 µM; 2,400 tested, 55% active; AID 488928;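 active = drop in membrane potential signal beyond 5 SD of the control wells in both duplicate plates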;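 also: TRPC4 counter screen for TRPC6 hits run under conditions tuned for TRPC6 not TRPC4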
TRPC6 inh conf – confirmation of mouse TRPC6 inhibitors; shares compounds with TRPC6 inhibitor; HEK293-TRPC6, membrane potential dye, ACh-evoked depolarization; inhibition, % at 10 µM; 3,300 tested, 43% active; AID 488960;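 active = fluorescence ratio falls more than 5 SD below the full-stimulation control mean, in both duplicate runs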;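 also: integrated fluorescence ratio of peak minus minimum over baseline after agonist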
TRPC6 act confirm – mouse TRPC6 activator confirmation | HEK293-TRPC6 membrane potential dye fluorescence, FDSS | shares compounds with TRPC6 inhibitor | activation, % at 10 µM | 2,800 tested, 11% active;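 active = ratio signal rise beyond 5 SD above unstimulated control wells' mean, seen in both duplicate runs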;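 also: plate controls were buffer EC0 wells for no effect and acetylcholine ECmax response for full effect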
* hit, by the source's call.

`Cc1ccccc1Nc1nc(N)nc(COC(=O)[C@@H](NC(=O)c2ccccc2Cl)C(C)C)n1` gave Kir21 block -0.06, TRPC4 potent inactive, TRPC4 inh inactive, TRPC6 activator inactive, TRPC6 inhibitor inactive and TRPC4 agonist inactive.
`O=C(Nc1nnc(SCC(=O)N2CCOCC2)s1)C1CC(=O)N(c2ccccc2)C1` (centres undefined) gave Kir21 block 0.03, TRPC4 potent inactive, TRPC4 inh inactive, TRPC6 activator inactive, TRPC6 inhibitor inactive and TRPC4 agonist inactive.
O=C(CSCc1cnn(-c2ccccc2)c1-n1cccc1)NCCN1CCOCC1 was read as Kir21 block -1.3, TRPC4 potent inactive, TRPC4 inh inactive, TRPC6 activator inactive, TRPC6 inhibitor inactive and TRPC4 agonist inactive.
`O=C1N/C(=C/c2ccc(N3CCOCC3)o2)C(=O)N1c1cccc(Cl)c1` gave Kir21 block -2.7, TRPC4 potent inactive, TRPC4 inh inactive, TRPC6 activator 19*, TRPC6 inhibitor inactive, TRPC4 agonist inactive, HEK293 MPD ctr-2 120%*, HEK293 MPD ctr 2-2 inactive, TRPC4 ctr mod 34%*, TRPC4/MOR inh 2 inactive, TRPC6 inh conf inactive and TRPC6 act confirm inactive.
CCOC(=O)c1c(CSc2ccc(C)cc2)n(C)c2cc(Br)c(O)c(CN(C)C)c12 was read as Kir21 block -1.6, TRPC4 potent inactive, TRPC4 inh inactive, TRPC6 activator inactive, TRPC6 inhibitor -5.9*, TRPC4 agonist inactive, HEK293 MPD ctr-2 inactive, HEK293 MPD ctr 2-2 inactive, TRPC4 ctr mod inactive, TRPC4/MOR inh 2 64%*, TRPC6 inh conf 47%* and TRPC6 act confirm inactive.
Screening CNC(=O)c1ccc(Nc2nnc(C)c3ccccc23)cc1 returned Kir21 block -0.74, TRPC4 potent inactive, TRPC4 inh inactive, TRPC6 activator inactive, TRPC6 inhibitor -5.5*, TRPC4 agonist inactive, HEK293 MPD ctr-2 -99%*, HEK293 MPD ctr 2-2 inactive, TRPC4 ctr mod inactive, TRPC4/MOR inh 2 inactive, TRPC6 inh conf inactive and TRPC6 act confirm inactive.
For COc1cccc(-c2cc(C(=O)NCCCN3CCOCC3)no2)c1 the results were Kir21 block -1.6, TRPC4 potent inactive, TRPC4 inh inactive, TRPC6 activator inactive, TRPC6 inhibitor inactive and TRPC4 agonist inactive.
`Cc1ccc(-c2nnc(OCC3CCCO3)c3ccccc23)cc1` (centres undefined) gave Kir21 block -0.01, TRPC4 potent inactive, TRPC4 inh inactive, TRPC6 activator inactive, TRPC6 inhibitor inactive and TRPC4 agonist inactive.
Screening CN(C)c1ccc(C2N3CC4(C)CN2CC(C)(C3)C4O)cc1 (centres undefined) returned Kir21 block -0.3, TRPC4 potent inactive, TRPC4 inh inactive, TRPC6 activator inactive, TRPC6 inhibitor inactive and TRPC4 agonist inactive.
For CN(C)C(=O)N1CCC(C(=O)NCc2ccccc2Cl)CC1 the results were Kir21 block 1.1, TRPC4 potent inactive, TRPC4 inh inactive, TRPC6 activator inactive, TRPC6 inhibitor inactive and TRPC4 agonist inactive.
`Cc1cccc(NC(=O)CCNS(=O)(=O)c2ccc(Cl)cc2)c1` gave Kir21 block -0.89, TRPC4 potent inactive, TRPC4 inh inactive, TRPC6 activator inactive, TRPC6 inhibitor -5.1*, TRPC4 agonist inactive, HEK293 MPD ctr-2 inactive, HEK293 MPD ctr 2-2 inactive, TRPC4 ctr mod inactive, TRPC4/MOR inh 2 inactive, TRPC6 inh conf inactive and TRPC6 act confirm inactive.
`CCOC(=O)c1c(CN2CCCCC2)n(C)c2cc(Br)c(O)c(CN(C)C)c12` gave Kir21 block -0.02, TRPC4 potent inactive, TRPC4 inh inactive, TRPC6 activator inactive, TRPC6 inhibitor -7.1*, TRPC4 agonist inactive, HEK293 MPD ctr-2 -252%*, HEK293 MPD ctr 2-2 inactive, TRPC4 ctr mod -52%*, TRPC4/MOR inh 2 58%*, TRPC6 inh conf 45%* and TRPC6 act confirm inactive.
For O=[N+]([O-])c1ccc(-c2cn3c(n2)SCC3)cc1 the results were Kir21 block 0.05, TRPC4 potent inactive, TRPC4 inh inactive, TRPC6 activator inactive, TRPC6 inhibitor inactive and TRPC4 agonist inactive.
For COc1ccc(-c2cc(C)no2)cc1S(=O)(=O)NCCCN1CCN(c2ccccc2)CC1 the results were Kir21 block 0.5, TRPC4 potent inactive, TRPC4 inh inactive, TRPC6 activator inactive, TRPC6 inhibitor inactive and TRPC4 agonist inactive.
For CCOC(=O)N1CCC(Nc2ccc3nnc(-c4ccccc4)n3n2)CC1 the results were Kir21 block -1.4, TRPC4 potent inactive, TRPC4 inh inactive, TRPC6 activator inactive, TRPC6 inhibitor -5.5*, TRPC4 agonist inactive, HEK293 MPD ctr-2 inactive, HEK293 MPD ctr 2-2 inactive, TRPC4 ctr mod inactive, TRPC4/MOR inh 2 inactive and TRPC6 inh conf 68%*.
